Source: ChEMBL document CHEMBL1132491, “Benzimidazole derivatives. 2. Synthesis and structure-activity relationships of new azabicyclic benzimidazole-4-carboxylic acid derivatives with affinity for serotoninergic 5-HT(3) receptors” (J Med Chem, 1999)

Legend:
[1] = molecular target: 5-hydroxytryptamine receptor 4 (Rattus norvegicus, UniProt Q62758); experiment: In vitro affinity at serotonergic 5-hydroxytryptamine 4 receptor by radioligand binding assay using [3H]GR-113808 in rat striatum membranes.; assay type: cell membranes
5-hydroxytryptamine receptor 4, sequence (Q62758 whole entry): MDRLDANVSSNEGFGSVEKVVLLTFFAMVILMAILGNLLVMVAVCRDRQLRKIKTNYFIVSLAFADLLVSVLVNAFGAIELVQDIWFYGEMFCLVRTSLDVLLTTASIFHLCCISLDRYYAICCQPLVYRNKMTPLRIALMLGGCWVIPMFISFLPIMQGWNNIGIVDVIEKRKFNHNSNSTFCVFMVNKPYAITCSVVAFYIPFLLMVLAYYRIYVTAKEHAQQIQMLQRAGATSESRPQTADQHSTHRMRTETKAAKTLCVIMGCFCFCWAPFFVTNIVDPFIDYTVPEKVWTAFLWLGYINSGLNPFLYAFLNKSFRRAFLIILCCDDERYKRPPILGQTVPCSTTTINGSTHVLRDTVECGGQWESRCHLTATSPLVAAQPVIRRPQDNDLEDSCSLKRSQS

[2] = molecular target: T1, Serotonin 3 (5-HT3) receptor (Rattus norvegicus, UniProt P35563+Q9JJ16); experiment: In vitro affinity at serotonergic 5-hydroxytryptamine 3 receptor by radioligand binding assay, using [3H]-LY 278584 in rat cerebral cortex membranes.; assay type: cell membranes
T1 sequence (P35563 whole entry): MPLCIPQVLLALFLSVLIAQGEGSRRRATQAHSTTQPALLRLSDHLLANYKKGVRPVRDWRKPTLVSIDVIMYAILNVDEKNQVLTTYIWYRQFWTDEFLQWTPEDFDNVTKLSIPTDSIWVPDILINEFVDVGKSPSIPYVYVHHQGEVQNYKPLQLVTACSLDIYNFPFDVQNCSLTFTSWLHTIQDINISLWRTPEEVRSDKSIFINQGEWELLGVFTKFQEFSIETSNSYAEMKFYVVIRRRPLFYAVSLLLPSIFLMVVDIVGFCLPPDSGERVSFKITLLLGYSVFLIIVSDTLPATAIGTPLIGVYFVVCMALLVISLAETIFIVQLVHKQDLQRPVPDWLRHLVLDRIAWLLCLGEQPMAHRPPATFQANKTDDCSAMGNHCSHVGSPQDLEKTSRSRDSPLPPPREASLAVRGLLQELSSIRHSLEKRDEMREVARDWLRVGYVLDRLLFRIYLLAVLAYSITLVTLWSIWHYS
T1 sequence (Q9JJ16 whole entry): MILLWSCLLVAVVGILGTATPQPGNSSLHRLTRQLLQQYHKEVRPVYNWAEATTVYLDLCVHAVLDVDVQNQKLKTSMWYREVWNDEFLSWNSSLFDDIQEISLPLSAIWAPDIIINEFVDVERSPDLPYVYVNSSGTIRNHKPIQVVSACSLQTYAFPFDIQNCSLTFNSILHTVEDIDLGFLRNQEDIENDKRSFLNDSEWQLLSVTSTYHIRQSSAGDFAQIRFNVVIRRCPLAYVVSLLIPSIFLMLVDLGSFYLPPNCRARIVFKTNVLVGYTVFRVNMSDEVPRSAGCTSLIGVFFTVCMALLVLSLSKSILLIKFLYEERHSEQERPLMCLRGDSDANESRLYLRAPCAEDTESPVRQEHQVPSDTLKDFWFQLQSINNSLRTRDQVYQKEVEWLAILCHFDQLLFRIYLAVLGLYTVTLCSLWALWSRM
Procedure, shortened: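 Rat cerebral cortex membranes prepared in 0.32 M sucrose, then washed in 50 mM Tris-HCl pH 7.4 and preincubated at 37 °C for 10 min. About 2 mg/mL protein incubated 30 min at 25 °C with 0.7 nM [3H]LY 278584 and six competitor concentrations. Buffer contained pargyline, ascorbate and CaCl2. Nonspecific binding defined with 10 μM 5-HT. Triplicates, filtration, scintillation counting. Ki from IC50 via Cheng–Prusoff, means of 2–4 assays.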

[3] = molecular target: Serotonin 3 (5-HT3) receptor (Homo sapiens) (UniProt P46098+A5X5Y0+O95264+Q70Z44+Q8WXA8); conditions: Cavia porcellus; Ileum
Cavia porcellus [4] = species: Cavia porcellus; experiment: Single-point analysis using 5(10e-9) M concentration of the antagonist (pA2= -log([B]/concentration ratio-1); [B] =concentration of the antagonist).; assay type: functional; conditions: read-out: pA2 (converted)
Procedure, shortened: (§1)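 Ileal strip preparation with methysergide 10^-6 M present. Paired noncumulative 5-HT curves are run, with the antagonist at 5×10^-9 M added 30 min before the second curve. The concentration ratio is taken at the 5-HT level giving 50% of the control maximum in the ≥10^-6 M phase. Single-point pA2 = −log([B]/(CR−1)) (Furchgott).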

[5] = molecular target: T1, Serotonin 3 (5-HT3) receptor; experiment: Compound was evaluated for its in vitro affinity at serotonergic 5-hydroxytryptamine 3 receptor by radioligand binding assay, using [3H]-LY 278584 in rat cerebral cortex membranes.; assay type: cell membranes
Cavia porcellus [6] = species: Cavia porcellus; experiment: Single-point analysis using 5(10e-9) M concentration of the antagonist (pA2= -log([B]/concentration ratio-1); [B] =concentration of the antagonist); assay type: functional; conditions: read-out: pA2 (converted); procedure, shortened: as §1

Structure (SMILES)	Ki [1]	Ki [2]	further results
CCC1CCN(C)C[C@@H]1NC(=O)c1cccc2nc[nH]c12 (stereo not given in full)	> 10000 nM	38.3 nM	–
Cc1nccn1CC1CCc2c(c3ccccc3n2C)C1=O (stereo not given) [ONDANSETRON]	–	–	ED50 [3]: 43000 nM; Kb (Cavia porcellus [4]): 0.126 nM
Nc1c(Cl)cc(C(=O)NC2CN3CCC2CC3)c2[nH]cnc12 (stereo not given)	187 nM	0.24 nM	–
CN1C2CCCC1CC(NC(=O)c1nn(C)c3ccccc13)C2 (stereo not given) [GRANISETRON]	> 1000 nM	–	–
CN1C2CCC1CC(OC(=O)c1cccc3[nH]cnc13)C2 (stereo in doubt; 24)	> 10000 nM	–	Ki [5]: > 1000 nM
CN1C2CCC1CC(OC(=O)c1cc(Cl)cc3[nH]cnc13)C2 (stereo not given)	356 nM	61.2 nM	–
O=C(N[C@@H]1CN2CCC1CC2)c1cc(Br)cc2nc[nH]c12	38.3 nM	0.28 nM	–
CN1C2CCCC1CC(NC(=O)c1cc(Cl)cc3nc[nH]c13)C2 (stereo not given)	> 1000 nM	83 nM	–
CN1C2CCC1CC(NC(=O)c1cc(Cl)cc3nc[nH]c13)C2 (stereo not given)	319 nM	16.6 nM	–
Nc1c(Br)cc(C(=O)NC2CN3CCC2CC3)c2[nH]cnc12 (stereo not given)	227 nM	0.42 nM	–
CN1C2CCC1CC(NC(=O)c1cccc3[nH]cnc13)C2 (stereo not given)	> 10000 nM	118 nM	–
O=C(NC1CN2CCC1CC2)c1cc(Br)c([N+](=O)[O-])c2nc[nH]c12 (stereo not given)	> 10000 nM	8.8 nM	–
O=C(N[C@@H]1CN2CCC1CC2)c1cc(Cl)cc2nc[nH]c12	> 10000 nM	0.13 nM	Kb (Cavia porcellus [6]): 0.126 nM; ED50 [3]: 17000 nM
O=C(N[C@H]1CN2CCC1CC2)c1cc(Br)cc2nc[nH]c12	270 nM	3.4 nM	–
O=C(NC1CN2CCC1CC2)c1cc(Cl)c([N+](=O)[O-])c2nc[nH]c12 (stereo not given)	> 1000 nM	5.2 nM	–
CN1C2CCCC1CC(NC(=O)c1cccc3[nH]cnc13)C2 (stereo not given)	> 10000 nM	230 nM	–
CN1C2CCC1CC(OC(=O)c1cccc3[nH]cnc13)C2 (stereo in doubt; 23)	> 10000 nM	–	Ki [5]: > 1000 nM
CN1C2CCCC1CC(OC(=O)c1cc(Cl)cc3[nH]cnc13)C2 (stereo not given)	–	88.7 nM	–
Nc1ccc(C(=O)NC2CN3CCC2CC3)c2[nH]cnc12 (stereo not given)	779 nM	2.4 nM	–
CCC1CCN(C)C[C@H]1NC(=O)c1cccc2[nH]cnc12 (stereo not given in full)	> 1000 nM	2.6 nM	Kb (Cavia porcellus [6]): 0.251 nM
CN1C2CCCC1CC(OC(=O)c1cccc3nc[nH]c13)C2 (stereo not given)	–	–	Ki [5]: 678 nM
O=C(N[C@@H]1CN2CCC1CC2)c1cc(Cl)c([N+](=O)[O-])c2nc[nH]c12	> 1000 nM	1.7 nM	Kb (Cavia porcellus [6]): 0.794 nM; ED50 [3]: 68000 nM
O=C(NC1CN2CCC1CC2)c1cc(Br)cc2nc[nH]c12 (stereo not given)	168 nM	0.29 nM	–
O=C(N[C@H]1CN2CCC1CC2)c1cc(Cl)cc2nc[nH]c12	205 nM	0.76 nM	–
